Each structure is given as a SMILES string. Active and inactive are the calls of the source.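 Rule for the calls, unless noted: active = viability at or below 10% of carrier control in both of two separate runs; inconclusive = viability at or below 10% in only one of the two runs; inactive = the rest.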

A short description of experiment [1]: Her2 expression decrease, cell viability multiplex – SKBR3 breast tumor cells, AlphaScreen, ATP viability, primary screen (AID 461;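 active = Her2 level under about 52% in both replicate screens, with viability over 70% of control, limit read from the data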;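 for Her2 level: lower value means less Her2 protein in the cells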;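 for viability: percent of carrier control wells set as 100% viability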). The following applies: SKBR3 Her2 protein level, 18-24 h, measured here: SKBR3 viability, ATP luminescence, at 10 µM.
Experiment [2] has as its target Receptor tyrosine-protein kinase erbB-2 (Homo sapiens) (UniProt P04626). Described as above. Conditions: 18-24 h, at 10 µM, stronger effect = lower value.
The nature of experiment [3]: reduced viability of SK-BR-3 breast cancer cells – cell-based, 24 h, human, pilot screen (AID 572).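 Note: compound exposure lasted between 18 and 24 h rather than exactly 24 h; 100% = carrier-treated control wells.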 Conditions: SK-BR-3 viability, CellTiter-Glo luminescence, at 10 µM, stronger effect = lower value.
Experiment [4] can be described thus: HUVEC growth inhibition – cell-based, human, primary screen (AID 575;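 active = viability at or below 30% in both replicate assays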;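 note: 100% = median of untreated cell wells with 0.1% DMSO on each plate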). Conditions: HUVEC proliferation, CellTiter-Glo luminescence, 72 h; at 10 µM; stronger effect = lower value. An outline of the steps:
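Test system: primary human umbilical vein endothelial cells; medium: endothelial basal medium with 2% FBS plus growth supplements; dosing: 10 µM compound only; times: 72 h treatment at 37 °C; signal: CTG luminescence; read-out: % viability relative to median vehicle-well signal on each plate; control set: vehicle and MePR control wells; plate: 384-well, collagen-coated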

Experiment [5] can be described thus: H69AR cell proliferation blockers – human, duplicate replicates, primary screen (AID 580;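 active = viability at or under a set limit in both replicates, limit being median viability minus 3 SD, cut at about 48% in these data, passing the limit was not always enough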;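 note: 100% = mean luminescence of untreated wells and 0% = no signal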). The following applies: H69AR lung tumor cells viability, ATP luminescence, 72 h; at 10 µM; stronger effect = lower value.
The nature of experiment [6]: MRP1 drug-resistance reversers in H69AR cells – cell-based, doxorubicin co-treatment, pilot screen (AID 601;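 active = viability loss from added drug above about 55%, and viability with drug at most 40%, in both replicates, limit read from the data, passing the limit was not always enough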). Conditions: CellTiter-Glo, 72 h, at 10 µM; for differential viability (reversal): stronger effect = higher value.
A short description of experiment [7]: yeast transport mutant growth inhibition pilot in 384-well plates, post-Golgi transport modulator project (AID 636; in the data active = inhibition above about 31%). The following applies: absorbance 615 nm, about 18 h, stronger effect = higher value.
Experiment [8] can be described thus: growth suppression of yeast trafficking mutant, preliminary HTS, modulators of trafficking downstream of Golgi apparatus project, 1536-format plate, OD 615 nm (AID 637; in the data active = inhibition above about 30%). Conditions: yeast transport mutant growth, absorbance 615 nm, 18 h; stronger effect = higher value.
The mark [9] stands for this setting: H69AR cells + 2 uM doxorubicin, measured here: viability with 2 uM doxorubicin, stronger effect = lower value.
Where [10] appears, read: H69AR cells, compound alone cytotoxicity.

Receptor tyrosine-protein kinase erbB-2 (Homo sapiens), sequence (P04626 whole entry, looked up): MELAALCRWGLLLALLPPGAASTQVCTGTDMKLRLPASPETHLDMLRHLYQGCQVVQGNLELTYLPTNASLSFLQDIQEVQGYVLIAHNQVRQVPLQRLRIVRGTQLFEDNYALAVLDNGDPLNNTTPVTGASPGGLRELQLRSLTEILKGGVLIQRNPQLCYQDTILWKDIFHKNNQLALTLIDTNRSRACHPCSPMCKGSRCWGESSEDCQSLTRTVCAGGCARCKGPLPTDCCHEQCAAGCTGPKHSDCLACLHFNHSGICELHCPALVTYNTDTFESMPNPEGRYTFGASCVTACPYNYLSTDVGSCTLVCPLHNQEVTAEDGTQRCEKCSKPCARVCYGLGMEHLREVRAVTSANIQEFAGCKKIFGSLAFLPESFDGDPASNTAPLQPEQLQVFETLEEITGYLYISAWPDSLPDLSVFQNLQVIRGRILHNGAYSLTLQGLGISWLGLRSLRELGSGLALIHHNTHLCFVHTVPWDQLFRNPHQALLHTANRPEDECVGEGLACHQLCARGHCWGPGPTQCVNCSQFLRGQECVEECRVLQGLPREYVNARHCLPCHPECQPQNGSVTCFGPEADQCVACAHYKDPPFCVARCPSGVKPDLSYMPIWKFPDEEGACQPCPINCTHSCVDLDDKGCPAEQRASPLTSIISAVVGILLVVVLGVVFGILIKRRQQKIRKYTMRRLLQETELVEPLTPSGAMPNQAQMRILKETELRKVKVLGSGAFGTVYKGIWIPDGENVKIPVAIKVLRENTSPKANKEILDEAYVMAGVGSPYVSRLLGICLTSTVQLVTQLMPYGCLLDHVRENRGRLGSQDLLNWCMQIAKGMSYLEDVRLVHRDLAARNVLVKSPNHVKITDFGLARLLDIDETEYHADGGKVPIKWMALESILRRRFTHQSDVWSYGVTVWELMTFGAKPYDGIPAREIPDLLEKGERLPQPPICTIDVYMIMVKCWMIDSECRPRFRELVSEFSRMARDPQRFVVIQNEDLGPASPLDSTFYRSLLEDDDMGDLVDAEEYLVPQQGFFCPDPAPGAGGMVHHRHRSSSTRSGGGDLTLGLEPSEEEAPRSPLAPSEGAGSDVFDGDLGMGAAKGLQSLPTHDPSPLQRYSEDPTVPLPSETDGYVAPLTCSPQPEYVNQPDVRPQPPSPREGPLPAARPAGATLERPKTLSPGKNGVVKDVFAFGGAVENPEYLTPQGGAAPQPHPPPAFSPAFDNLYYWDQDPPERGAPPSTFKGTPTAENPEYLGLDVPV

For the compound `Cc1cccc(NC(=O)c2cnc3sccn3c2=O)n1`, the viability in experiment [1] was 99%; in experiment [3], 99% (inactive); in experiment [4], 95.8% (inactive); in experiment [5], 100% (inactive); in experiment [6] (setting [9]), 92.2%; in experiment [6] (setting [10]) it was 100%. Also, the Her2 level in experiment [2] was 98.5% (inactive). Also, in experiment [6] (H69AR cells + 2 uM doxorubicin), the differential viability (reversal) is 8.25% (inactive). Further, the inhibition was 0.13% (inactive) in experiment [7] and 2.83% (inactive) in experiment [8].
Turning to `CCCn1c(SCC(=O)Nc2nnc(-c3ccccc3)s2)nnc1-c1ccccn1`, the viability in experiment [1] is 98.5%; in experiment [3] it was 98.5% (inactive); in experiment [4], 84.6% (inactive); in experiment [5], 102% (inactive); in experiment [6] (setting [9]) it was 96.8%; in experiment [6] (setting [10]), 102%. Also, the Her2 level in experiment [2] was 112% (inactive). Further, in experiment [6] (H69AR cells + 2 uM doxorubicin), the differential viability (reversal) is 5.49% (inactive). Also, the inhibition is -2.7% (inactive) in experiment [7] and 25% (inactive) in experiment [8].
Turning to `COc1ccc(-n2cnnc2SCCC#N)cc1`, the viability in experiment [1] is 106%; in experiment [3] it was 106% (inactive); in experiment [4] it was 88.3% (inactive); in experiment [5], 106% (inactive); in experiment [6] (setting [9]) it was 89.5%; in experiment [6] (setting [10]) it was 106%. For the same compound, the Her2 level in experiment [2] was 96.5% (inactive). The differential viability (reversal) in experiment [6] (H69AR cells + 2 uM doxorubicin) is 16.2% (inactive). The inhibition in experiment [7] is -3.33% (inactive); in experiment [8], 3.71% (inactive).
For the compound `CCC(C(=O)Nc1ccccc1C(=O)N1CCCC1)N1C(=O)c2ccccc2C1=O` (stereo not given), the viability was 96.5% in experiment [1]; 96.5% (inactive) in experiment [3]; 78.3% (inactive) in experiment [4]; 102% (inactive) in experiment [5]; 95.8% in experiment [6] (setting [9]); 102% in experiment [6] (setting [10]). For the same compound, the Her2 level in experiment [2] is 88% (inactive). Also, the differential viability (reversal) in experiment [6] (H69AR cells + 2 uM doxorubicin) was 5.91% (inactive). Moreover, the inhibition in experiment [7] was -3.29% (inactive); in experiment [8], -4.83% (inactive).
As to `COC(=O)/C=c1/s/c(=C(/C#N)C(=O)N2CCOCC2)n(-c2ccccc2)c1=O`, the viability in experiment [1] is 116%; in experiment [3] it was 116% (inactive); in experiment [4], 98.8% (inactive); in experiment [5], 88.8% (inactive); in experiment [6] (setting [9]) it was 99.6%; in experiment [6] (setting [10]), 88.8%. Also, the Her2 level in experiment [2] was 80.5% (inactive). In addition, the differential viability (reversal) in experiment [6] (H69AR cells + 2 uM doxorubicin) was -10.8% (inactive). The results for the inhibition in experiment [7] and in experiment [8] were -7.4% (inactive) and -3.17% (inactive), respectively.
Consider `O=S(=O)(Nc1cccnc1)c1ccc2c(c1)OCCO2`, for which the viability in experiment [1] is 91.5%; in experiment [3] it was 91.5% (inactive); in experiment [4], 99.7% (inactive); in experiment [5], 104% (inactive); in experiment [6] (setting [9]) it was 91.9%; in experiment [6] (setting [10]), 104%. The Her2 level in experiment [2] is 92% (inactive). Besides, in experiment [6] (H69AR cells + 2 uM doxorubicin), the differential viability (reversal) is 12.1% (inactive). In addition, the figures for the inhibition in experiment [7] and in experiment [8] were -6.97% (inactive) and 3.17% (inactive), respectively.
Turning to `CCCC(=O)Nc1ccc(OCC(=O)OC)cc1`, the viability was 99.5% in experiment [1]; 99.5% (inactive) in experiment [3]; 89.9% (inactive) in experiment [4]; 98.9% (inactive) in experiment [5]; 93.6% in experiment [6] (setting [9]); 98.9% in experiment [6] (setting [10]). Also, the Her2 level in experiment [2] was 78.5% (inactive). Further, the differential viability (reversal) in experiment [6] (H69AR cells + 2 uM doxorubicin) was 5.34% (inactive). Further, the inhibition is -3.95% (inactive) in experiment [7] and 0.79% (inactive) in experiment [8].
For `Cc1nc(NC2=NCN(CCN3CCOCC3)CN2)nc2c(C)cccc12`, the viability is 114% in experiment [1]; 114% (inactive) in experiment [3]; 77.3% (inactive) in experiment [4]; 95.2% (inactive) in experiment [5]; 108% in experiment [6] (setting [9]); 95.2% in experiment [6] (setting [10]). For the same compound, the Her2 level in experiment [2] is 91.5% (inactive). The differential viability (reversal) in experiment [6] (H69AR cells + 2 uM doxorubicin) was -12.6% (inactive). In addition, the inhibition was -2.11% (inactive) in experiment [7] and -7.33% (inactive) in experiment [8].
Take `CN1C(=O)C(O)(CC(=O)c2ccc3c(c2)OCO3)c2ccccc21` (stereo not given): the viability was 99.5% in experiment [1]; 99.5% (inactive) in experiment [3]; 84.7% (inactive) in experiment [4]; 82.5% (inactive) in experiment [5]; 73.3% in experiment [6] (setting [9]); 82.5% in experiment [6] (setting [10]). For the same compound, the Her2 level in experiment [2] is 90.5% (inactive). In experiment [6] (H69AR cells + 2 uM doxorubicin), the differential viability (reversal) is 9.22% (inactive). Besides, the figures for the inhibition in experiment [7] and in experiment [8] were 0.52% (inactive) and -0.83% (inactive), respectively.
Take `O=C(CCCN1C(=O)c2ccccc2C1=O)N1CCC(c2ccccc2)C1` (stereo not given): the viability was 110% in experiment [1]; 110% (inactive) in experiment [3]; 114% (inactive) in experiment [4]; 96.4% (inactive) in experiment [5]; 97.8% in experiment [6] (setting [9]); 96.4% in experiment [6] (setting [10]). For the same compound, in experiment [2], the Her2 level was 108% (inactive). Also, in experiment [6] (H69AR cells + 2 uM doxorubicin), the differential viability (reversal) was -1.44% (inactive). The inhibition in experiment [7] was -5% (inactive); in experiment [8], 0.33% (inactive).
As for `Cc1cc(C(=O)Nc2sc3c(c2C#N)CCCCC3)cs1`, the viability in experiment [1] is 91.5%; in experiment [3], 91.5% (inactive); in experiment [4], 76.6% (inactive); in experiment [5] it was 77.1% (inactive); in experiment [6] (setting [9]), 81.7%; in experiment [6] (setting [10]), 77.1%. In addition, the Her2 level in experiment [2] is 92.5% (inactive). The differential viability (reversal) in experiment [6] (H69AR cells + 2 uM doxorubicin) is -4.53% (inactive). For the same compound, the inhibition in experiment [7] is -3.47% (inactive); in experiment [8] it was -4.1% (inactive).
On to `COc1ccccc1NC(=O)CC(NCc1ccccc1)C(=O)O` (stereo not given), for which the viability was 108% in experiment [1]; 108% (inactive) in experiment [3]; 110% (inactive) in experiment [4]; 89.1% (inactive) in experiment [5]; 91.2% in experiment [6] (setting [9]); 89.1% in experiment [6] (setting [10]). Besides, in experiment [2], the Her2 level was 80% (inactive). In addition, the differential viability (reversal) in experiment [6] (H69AR cells + 2 uM doxorubicin) is -2.06% (inactive). Also, the inhibition in experiment [7] is -7.43% (inactive); in experiment [8], -3% (inactive).
Take `CC(=O)Nc1ccn(-c2ccccc2)n1`: the viability in experiment [1] is 83%; in experiment [3], 83% (inactive); in experiment [4], 97.9% (inactive); in experiment [5] it was 93.6% (inactive); in experiment [6] (setting [9]), 97.6%; in experiment [6] (setting [10]), 93.6%. Further, the Her2 level in experiment [2] is 105% (inactive). Also, in experiment [6] (H69AR cells + 2 uM doxorubicin), the differential viability (reversal) is -4.04% (inactive). Moreover, the values for the inhibition in experiment [7] and in experiment [8] were 0% (inactive) and -6.77% (inactive), respectively.
Turning to `COc1ccccc1-c1nnc(SCC(=O)N2CC(C)CC(C)C2)o1` (stereo not given), the viability was 80.5% in experiment [1]; 80.5% (inactive) in experiment [3]; 77.4% (inactive) in experiment [4]; 78.1% (inactive) in experiment [5]; 83.2% in experiment [6] (setting [9]); 78.1% in experiment [6] (setting [10]). For the same compound, the Her2 level in experiment [2] was 81.5% (inactive). Further, the differential viability (reversal) in experiment [6] (H69AR cells + 2 uM doxorubicin) is -5.03% (inactive). Further, the inhibition in experiment [7] and in experiment [8] was -5% (inactive) throughout.
`CC(=O)c1c(OCC(=O)O)ccc2c(C)cc(=O)oc12`: the viability in experiment [1] was 136%; in experiment [3] it was 136% (inactive); in experiment [4], 101% (inactive); in experiment [5] it was 91.8% (inactive); in experiment [6] (setting [9]), 88.7%; in experiment [6] (setting [10]) it was 91.8%. For the same compound, in experiment [2], the Her2 level was 104% (inactive). Further, in experiment [6] (H69AR cells + 2 uM doxorubicin), the differential viability (reversal) is 3.1% (inactive). Moreover, the inhibition is -5.66% (inactive) in experiment [7] and 6.07% (inactive) in experiment [8].
